# Assay outcomes: PubChem BioAssay, several laboratories
# Compounds with a hit are over-represented: about 1.5% of the library has one in this group of screens.
# PREPL inhibitor = human PREPL enzyme inhibition; Q4J6C6; recombinant PREPL, fluorescence polarization activity-based probe; inhibition, % at 5.96 µM; 0.68% of 320,000 active; AID 2751; in the data active = inhibition above about 43%;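 note: 0% = enzyme with DMSO and 100% = wells lacking enzyme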
# UCH37 DUB inh = blocks the human deubiquitinase UCH37 | purified proteasome/UCH37, Ub-AMC cleavage fluorescence | inhibition, % (concentration not given with the values) | 0.33% of 330,000 active | AID 588478;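 active = mean inhibition over replicate wells above about 20%, limit read from the data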;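 note: 0% = compound-free wells with enzyme and 100% = wells lacking proteasome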
# Target sequence (Q9Y5K5 whole entry, looked up): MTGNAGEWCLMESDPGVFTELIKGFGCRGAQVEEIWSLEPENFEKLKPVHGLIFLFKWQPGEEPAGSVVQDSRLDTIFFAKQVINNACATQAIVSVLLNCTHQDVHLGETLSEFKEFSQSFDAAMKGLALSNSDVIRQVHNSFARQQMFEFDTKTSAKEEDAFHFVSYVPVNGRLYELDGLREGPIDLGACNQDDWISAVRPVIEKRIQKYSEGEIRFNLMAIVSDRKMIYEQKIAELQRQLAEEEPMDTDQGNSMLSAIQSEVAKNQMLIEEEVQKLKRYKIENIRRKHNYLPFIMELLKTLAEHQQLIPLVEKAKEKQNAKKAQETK
#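 Schedule: 30 min plus 25 min, room temperature / Material: human UCH37 within purified proteasomes / Technique: AMC fluorescence intensity at 355/460 nm / Buffer or medium: pH 7.4 Tris-HCl (50 mM) with ovalbumin, ATP-MgCl2, DTT / Controls: wells without proteasome as full block, compound-free enzyme plus substrate as uninhibited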
# UBC13 polyUb = inhibitors of human UBC13 polyubiquitin chain formation | AID 485273 | inhibition, % at 20 µM | TR-FRET | 0.47% of 330,000 active; in the data active = inhibition above about 45%, passing the limit was not always enough
# Target sequence (P61088 whole entry, looked up): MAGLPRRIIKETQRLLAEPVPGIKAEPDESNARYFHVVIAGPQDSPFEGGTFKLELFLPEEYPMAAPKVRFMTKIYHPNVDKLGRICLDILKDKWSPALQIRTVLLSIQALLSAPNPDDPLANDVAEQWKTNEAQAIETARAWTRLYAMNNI
# Apaf1 inhib = blocks human Apaf-1 apoptosome activity; inhibition, % at 20 µM; reconstituted apoptosome caspase-3 activity, DEVD-Rh110 fluorescence; AID 489030; 0.71% of 330,000 active; O14727; active = inhibition of at least 40% at 20 µM;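 note: plate controls were DMSO wells for no effect and DEVD-CHO caspase inhibitor wells for full effect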
#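 Material: reconstituted apoptosome with Apaf-1, cytochrome c, caspase-9, procaspase-3, dATP; medium: pH 7.5 Hepes buffer with CHAPS, BSA, DTT; also added: cytochrome c and DEVD-Rh110 substrate; timing: 30 min plus 50 min, RT; signal: Rh110 fluorescence intensity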
# Apaf-1 inh conf = Apaf-1 inhibition, single-dose confirmed. shares compounds with Apaf1 inhib. reconstituted apoptosome, caspase-3 DEVD-Rh110 fluorescence. inhibition, % at 20 µM. 25% of 1,800 active. AID 504614;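 active = mean inhibition of at least 40% at 20 µM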;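 note: plate controls were DMSO wells for no effect and DEVD-CHO caspase inhibitor control wells for full effect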
# Rh110 interf inh = Rh110 signal interference in Apaf-1 inhibitor counter-screen | shares compounds with Apaf1 inhib | Rh110 fluorescence interference, quenched caspase reaction | activation (fluorescence interference), % at 20 µM | 1,800 tested, under 10 active;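 active = signal rise of 40% or more at 20 µM, treated as a fluorescence artifact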
# Apaf1 inh interf = shows fluorescence interference in the Apaf-1 inhibitor assay format; AID 588538; fluorescence interference counterscreen, Apaf-1 assay format; IC50, µM; shares compounds with Apaf1 inhib; 460 tested, under 10 active; call rule not given here
# An asterisk follows results filed as active; i = inactive; nt = no result given.
SMILES,PREPL inhibitor,UCH37 DUB inh,UBC13 polyUb,Apaf1 inhib,Apaf-1 inh conf,Rh110 interf inh,others
COc1ccc(-c2sc3cc(OC)ccc3c2-c2ccc(OCCN3CCOCC3)cc2)cc1,nt,-36.6,nt,30.7,nt,nt,
CN(C)S(=O)(=O)c1ccc(C(=O)NCC(=O)NN=Cc2cccs2)cc1,nt,-0.5,nt,nt,nt,nt,
Cc1ccc(N=C2C(=O)Nc3ccccc32)cc1,-1.6,nt,-12.9,5.1,nt,nt,
COc1cc(C=NNC(=O)c2nnn(-c3nonc3N)c2-c2cccs2)ccc1O,nt,-13.6,nt,nt,nt,nt,
O=C(CCCn1c(SCC(=O)NCC2CCCO2)nc2ccccc2c1=O)NCC1CCCO1 (stereo not drawn),3.2,4.0,-1.4,-8.8,nt,nt,
C#Cc1ccc([C@H]2C=C(C(=O)N3CCOCC3)O[C@@H](OCc3ccc(CO)cc3)C2)cc1,28.6,0.4,-9.6,6.3,nt,nt,
COc1cccc(C(=O)NC2(C(F)(F)F)N=C3SCCN3C2=O)c1 (stereo not drawn),-9.9,5.0,12.6,0.0,nt,nt,
CN1C(=O)c2cccc3c(S(=O)(=O)NCc4ccco4)ccc1c23,1.4,-8.1,-13.0,54.5*,16.0,3.1,
O=C1Cc2ccccc2C(=O)N1Cc1ccccc1,-1.2,26.3*,-14.5,52.3*,76.4*,7.9,Apaf1 inh interf=>100
COc1ccc(CN2CCC(C(=O)Nc3ccc(Oc4cccnc4)cc3)CC2)cc1,-4.2,2.5,5.4,58.4*,16.9,15.7,
Cc1ccc(C(=O)Nc2cccc(C(=O)NN=Cc3ccccc3F)c2)cc1,nt,1.0,nt,nt,nt,nt,
O=C1C(NS(=O)(=O)c2ccc(Cl)cc2)=C(N2CCCCC2)C(=O)c2ccccc21,17.6,11.8,-57.6,71.8*,41.5*,6.6,Apaf1 inh interf=>100
O=C1/C(=C\c2ccc(-c3ccccc3[N+](=O)[O-])o2)C(c2ccccc2)=NN1c1ccccc1,3.5,9.0,-39.2,43.8*,23.5,-9.1,
C(=NN1CCN(Cc2cccc3ccccc23)CC1)c1ccco1,nt,1.9,nt,nt,nt,nt,
Cc1occc1C(=O)NN=Cc1c[nH]c2ccccc12,nt,8.8,nt,nt,nt,nt,
Cc1cc2cc(CNC(=O)c3ccc(S(=O)(=O)N4CCOCC4)cc3)ccc2n1C,15.0,3.4,3.0,35.1,nt,nt,
CCc1ccc(S(=O)(=O)Nc2cc(SCC(=O)O)c(O)c3ccccc23)cc1,13.0,6.4,-33.7,71.3*,29.3,4.4,
O=C(Cc1cccc(C(F)(F)F)c1)OCC(=O)N1CCN(S(=O)(=O)c2ccc(Cl)cc2)CC1,15.6,5.9,-8.3,51.1*,27.6,-8.9,
NC(N)=NN=Cc1ccc(Cl)c([N+](=O)[O-])c1,nt,6.0,nt,nt,nt,nt,
COc1ccc(-c2sc3cc4c(cc3c2-c2ccc(OCCN3CCCCC3)cc2)OCO4)cc1,nt,-12.5,nt,59.4*,6.4,8.7,
C/C(=N\NC(=O)CNc1cccc2ccccc12)c1ccccc1,22.2,nt,0.9,83.5*,15.1,8.1,
O=C(NN=Cc1ccncc1)NC1CCCCC1,nt,2.4,nt,nt,nt,nt,
Clc1ccc(C2=Nn3c(nnc3-c3n[nH]c4c3CCC4)SC2)cc1Cl,8.9,2.7,13.3,42.9*,34.1,3.7,
Cc1ccc(-c2nn3c(-c4ccco4)nnc3c3ccccc23)cc1S(=O)(=O)NCC1CCCO1 (stereo not drawn),-7.1,-45.1,14.4,66.1*,82.7*,6.7,Apaf1 inh interf=>100
CCOC(=O)C=c1sc(=Cc2ccc(C#N)cc2)c(=O)n1CC(=O)NCc1ccco1,nt,-4.4,nt,nt,nt,nt,
SMILES,PREPL inhibitor,UCH37 DUB inh,UBC13 polyUb,Apaf1 inhib,Apaf-1 inh conf,Rh110 interf inh,others
Cc1cc2cc(CNC(=O)c3ccc(S(=O)(=O)N(C)C)cc3)ccc2n1C,7.4,4.4,5.8,45.4*,8.8,7.7,
COc1ccc(C=NNC(=O)c2c(C)nc3ccc(Br)cn23)cc1OC,nt,-17.6,nt,nt,nt,nt,
Cc1ccc2nc(/C(C#N)=C\c3ccc(N4CCOCC4)o3)[nH]c2c1,-0.4,4.4,-4.8,44.1*,17.5,-28.1,
O=C(NCCc1ccccn1)c1ccc(OC(F)F)cc1,-5.3,3.5,5.9,-15.5,nt,nt,
CCN(CC)c1ccc(N=C2C(=O)Nc3ccccc32)cc1,24.2,nt,-20.3,47.0*,15.0,0.8,
Cc1[nH]n(-c2ccccc2)c(=O)c1/C=N\NC(=O)C1COc2ccccc2O1 (stereo not drawn),-0.4,nt,-14.7,53.9*,64.8*,-6.0,Apaf1 inh interf=>100
CCOC(=O)c1c(C)n(C)c2ccc(OC(=O)c3ccc([N+](=O)[O-])cc3)cc12,22.2,3.0,-6.7,-5.8,nt,nt,
CCOC(=O)c1c(-c2ccccc2)oc2ccc(OCC)cc12,-3.7,-140.8,36.3,9.7,nt,nt,
CCOC(=O)c1c(N=CC2C(=O)CC(C)(C)CC2=O)sc(C)c1C,nt,-94.7,nt,nt,nt,nt,
CCCc1ccc2oc(C(=O)NCCc3nc(C(=O)OCC)cs3)c(C)c2c1,nt,4.8,1.5,40.8*,21.1,11.6,
CCOc1ccc(-n2nc3ccc(N)cc3n2)cc1,nt,i,-25.6,84.5*,24.2,2.3,
COc1ccc(-c2oc3ncnc(NCCN4CCOCC4)c3c2-c2ccc(OC)cc2)cc1,20.8,-84.0,35.0,42.1*,24.8,14.6,
COc1ccc(NC(=O)CC2Nc3cc(C)c(C)cc3NC2=O)c([N+](=O)[O-])c1 (stereo not drawn),13.9,nt,-53.0,16.3,nt,nt,
Cc1ccccc1OCC(=O)NNC(=O)CCc1ccccc1,7.8,5.0,-8.1,9.6,nt,nt,
O=C(COC(=O)COc1ccc2ccccc2c1)NC1CCCc2ccccc21 (stereo not drawn),-5.1,0.4,1.7,6.6,nt,nt,
CC=NNC(=O)c1cc(Br)ccc1O,nt,-75.7,nt,nt,nt,nt,
CS(=O)(=O)NC1c2cccc3cccc(c23)C1Sc1nncn1N=Cc1ccco1 (stereo not drawn),nt,5.0,nt,nt,nt,nt,
O=C(CON=Cc1ccccc1O)NNC(=O)c1ccccc1Cl,nt,1.9,nt,nt,nt,nt,
COc1ccc(N=C2C(=Nc3ccc(OC)cc3)N(c3ccc(OC)cc3)C(=S)N2c2ccccc2)cc1,6.5,6.8,-8.0,74.7*,6.6,8.8,
COc1cccc2c1C(=O)c1c(O)c3c(c(O)c1C2=O)C[C@@](O)(C(=O)CO)C[C@@H]3O[C@H]1C[C@H](N)[C@H](O)[C@H](C)O1,23.6,5.4,-267.8,57.7*,60.9*,0.2,Apaf1 inh interf=>100
COc1ccc(-c2nc(-c3ccccc3)nc(N3CCN(C)CC3)c2C#N)cc1,6.2,-1.9,17.8,41.2*,13.3,3.7,
Cc1nn(Cc2c(F)c(F)c(F)c(F)c2F)c(C)c1NC(=O)c1ccc(COc2ccc(Cl)cc2Cl)o1,3.8,4.8,-0.3,46.3*,21.0,6.2,
COc1ccc(NC(=O)CC2Nc3cccc4cccc(c34)NC2=O)cc1 (stereo not drawn),22.7,-3.0,-5.3,94.2*,11.1,1.0,
CC(=O)Nc1ccc(C(C)=NNC(=O)c2ccccc2Cl)cc1,nt,5.0,nt,nt,nt,nt,
Cn1c(COc2ccccc2)nc2ccccc21,-1.5,2.0,9.6,-11.5,nt,nt,
CCC(CO)Oc1cc(NCc2ccccc2OC)c2ncn(C(C)C)c2c1 (stereo not drawn),26.1,2.1,-13.6,60.6*,33.1,-1.0,
Cc1cc2c3c(c1)C(C)CC(C)(C)N3C(=O)C2=O (stereo not drawn),-5.2,2.3,-29.2,1.9,nt,nt,
CCCCOc1cc(NCc2ccccc2)c2ncn(C(C)C)c2c1,28.5,1.9,25.7,61.2*,47.0*,14.4,Apaf1 inh interf=>100
Cc1cccc(C=NNC(=O)c2ccc(NC(=O)c3ccc(Cl)cc3)cc2)n1,nt,5.1,nt,nt,nt,nt,
